Source: ChEMBL document CHEMBL2010768, “Optimization of Potent Inhibitors of P. falciparum Dihydroorotate Dehydrogenase for the Treatment of Malaria” (ACS Med Chem Lett, 2011)
pIC50: −log10 of the molar value. Blank lines part the entries; values can stand above or below the compound they belong to. Calls of active or inactive are those of the source. The calls are words filed in the database; no cut-off is given here.

Key:
[1] = biological target: Dihydroorotate dehydrogenase (quinone), mitochondrial (Homo sapiens, UniProt Q02127); experiment: Inhibition of human DHODH after 20 mins by 2,6-dichloroindophenol-reduction based assay
Dihydroorotate dehydrogenase (quinone), mitochondrial, sequence (Q02127 whole entry): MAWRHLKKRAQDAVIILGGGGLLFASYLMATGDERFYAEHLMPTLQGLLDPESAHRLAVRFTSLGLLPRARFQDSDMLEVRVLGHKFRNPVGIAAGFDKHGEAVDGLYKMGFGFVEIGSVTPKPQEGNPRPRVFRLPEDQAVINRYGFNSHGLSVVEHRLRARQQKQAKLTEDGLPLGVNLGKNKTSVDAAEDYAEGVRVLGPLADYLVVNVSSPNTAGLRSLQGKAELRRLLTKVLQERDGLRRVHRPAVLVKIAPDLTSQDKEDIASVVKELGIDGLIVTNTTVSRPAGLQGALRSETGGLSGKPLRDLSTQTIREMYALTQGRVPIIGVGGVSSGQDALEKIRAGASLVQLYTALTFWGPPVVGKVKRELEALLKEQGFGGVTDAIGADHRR

[2] = Clearance in mouse liver microsomes by LC-MS/MS analysis; assay type: ADME, Microsome
Outline: (§1)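 Liver microsome incubation. Predicted clearance is derived from a well-stirred model corrected for microsomal and protein binding.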

[3] = Clearance in human liver microsomes by LC-MS/MS analysis; assay type: ADME, Microsome; outline: as §1
Cytochrome P450 2D6 = Cytochrome P450 2D6 (Homo sapiens, UniProt P10635); experiment: Inhibition of human CYP2D6 using bufuralol as substrate after 10 mins by LC-MS/MS analysis; assay type: ADME
Cytochrome P450 2D6, sequence (P10635 whole entry): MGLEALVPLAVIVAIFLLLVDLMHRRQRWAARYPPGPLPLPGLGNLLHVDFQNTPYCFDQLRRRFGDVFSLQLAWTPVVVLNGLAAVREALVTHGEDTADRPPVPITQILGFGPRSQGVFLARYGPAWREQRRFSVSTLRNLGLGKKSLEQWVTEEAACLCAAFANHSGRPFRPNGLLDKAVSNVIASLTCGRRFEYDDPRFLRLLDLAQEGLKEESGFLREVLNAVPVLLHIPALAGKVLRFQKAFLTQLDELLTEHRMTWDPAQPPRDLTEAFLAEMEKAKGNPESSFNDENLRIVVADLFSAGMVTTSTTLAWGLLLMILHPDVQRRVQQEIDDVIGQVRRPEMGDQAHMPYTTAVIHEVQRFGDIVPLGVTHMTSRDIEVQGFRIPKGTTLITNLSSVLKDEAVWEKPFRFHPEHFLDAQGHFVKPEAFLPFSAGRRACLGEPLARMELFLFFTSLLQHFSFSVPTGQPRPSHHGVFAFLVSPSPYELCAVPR

Cytochrome P450 1A2 = biological target: T1, Cytochrome P450 1A2 (Homo sapiens, UniProt P05177); experiment: Inhibition of human CYP1A2 using phenacetin as substrate after 10 mins by LC-MS/MS analysis; assay type: ADME
T1 sequence (P05177 whole entry): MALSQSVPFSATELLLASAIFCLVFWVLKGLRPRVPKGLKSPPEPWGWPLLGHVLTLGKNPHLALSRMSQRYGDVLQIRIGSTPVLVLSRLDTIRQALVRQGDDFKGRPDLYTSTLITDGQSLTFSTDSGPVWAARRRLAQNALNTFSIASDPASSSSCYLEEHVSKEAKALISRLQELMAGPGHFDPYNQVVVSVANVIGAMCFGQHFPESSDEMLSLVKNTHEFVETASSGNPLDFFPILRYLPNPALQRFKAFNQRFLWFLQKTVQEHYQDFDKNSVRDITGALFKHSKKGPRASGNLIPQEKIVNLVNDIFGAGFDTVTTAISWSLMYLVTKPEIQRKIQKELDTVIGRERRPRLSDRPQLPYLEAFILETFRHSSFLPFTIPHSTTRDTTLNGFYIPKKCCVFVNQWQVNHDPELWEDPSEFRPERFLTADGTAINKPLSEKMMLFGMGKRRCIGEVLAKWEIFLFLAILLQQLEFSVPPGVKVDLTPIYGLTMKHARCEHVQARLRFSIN

Cytochrome P450 2C19 = Cytochrome P450 2C19 (Homo sapiens, UniProt P33261); experiment: Inhibition of human CYP2C19 using S-mephenytoin as substrate after 45 mins by LC-MS/MS analysis; assay type: ADME
Cytochrome P450 2C19, sequence (P33261 whole entry): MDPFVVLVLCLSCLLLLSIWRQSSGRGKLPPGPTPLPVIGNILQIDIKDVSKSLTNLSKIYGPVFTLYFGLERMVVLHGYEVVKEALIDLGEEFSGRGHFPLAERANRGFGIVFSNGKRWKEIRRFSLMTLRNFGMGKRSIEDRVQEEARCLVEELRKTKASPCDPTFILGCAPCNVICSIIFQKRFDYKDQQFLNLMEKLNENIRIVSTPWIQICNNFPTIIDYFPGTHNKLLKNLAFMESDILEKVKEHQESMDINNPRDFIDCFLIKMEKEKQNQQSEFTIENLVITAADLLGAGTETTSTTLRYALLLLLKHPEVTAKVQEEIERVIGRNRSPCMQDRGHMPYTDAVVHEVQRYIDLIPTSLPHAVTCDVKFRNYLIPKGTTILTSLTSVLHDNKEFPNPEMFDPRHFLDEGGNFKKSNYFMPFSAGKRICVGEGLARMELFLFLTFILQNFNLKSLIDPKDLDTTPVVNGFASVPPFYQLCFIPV

[4] = biological target: T2, Dihydroorotate dehydrogenase (Plasmodium falciparum, UniProt Q54A96); experiment: Inhibition of Plasmodium falciparum DHODH after 20 mins by 2,6-dichloroindophenol-reduction based assay
T2 sequence (Q54A96 whole entry): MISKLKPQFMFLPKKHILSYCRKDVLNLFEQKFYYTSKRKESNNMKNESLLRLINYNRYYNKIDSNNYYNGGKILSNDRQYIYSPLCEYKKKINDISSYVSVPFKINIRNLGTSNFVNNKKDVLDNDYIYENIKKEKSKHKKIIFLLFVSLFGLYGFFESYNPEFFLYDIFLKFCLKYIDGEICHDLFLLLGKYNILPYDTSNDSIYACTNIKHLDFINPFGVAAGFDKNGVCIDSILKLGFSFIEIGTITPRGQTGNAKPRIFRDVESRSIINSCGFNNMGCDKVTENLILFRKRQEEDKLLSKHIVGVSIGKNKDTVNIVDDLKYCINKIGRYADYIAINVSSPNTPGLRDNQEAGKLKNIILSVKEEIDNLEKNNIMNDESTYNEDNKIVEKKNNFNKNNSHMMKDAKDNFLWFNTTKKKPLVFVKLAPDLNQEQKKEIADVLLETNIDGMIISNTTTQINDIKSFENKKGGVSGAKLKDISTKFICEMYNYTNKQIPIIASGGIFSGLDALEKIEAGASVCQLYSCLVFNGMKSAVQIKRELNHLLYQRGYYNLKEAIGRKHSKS

Plasmodium falciparum [5] = experiment: Antiplasmodial activity against Plasmodium falciparum 3D7 infected in […] after 72 hrs by SYBR green assay; assay type: functional, organism-based; conditions: 3D7, 72 h
Cytochrome P450 3A4 = Cytochrome P450 3A4 (Homo sapiens, UniProt P08684); experiment: Inhibition of human CYP3A4 using midazolam as substrate after 5 mins by LC-MS/MS analysis; assay type: ADME
Cytochrome P450 3A4, sequence (P08684 whole entry): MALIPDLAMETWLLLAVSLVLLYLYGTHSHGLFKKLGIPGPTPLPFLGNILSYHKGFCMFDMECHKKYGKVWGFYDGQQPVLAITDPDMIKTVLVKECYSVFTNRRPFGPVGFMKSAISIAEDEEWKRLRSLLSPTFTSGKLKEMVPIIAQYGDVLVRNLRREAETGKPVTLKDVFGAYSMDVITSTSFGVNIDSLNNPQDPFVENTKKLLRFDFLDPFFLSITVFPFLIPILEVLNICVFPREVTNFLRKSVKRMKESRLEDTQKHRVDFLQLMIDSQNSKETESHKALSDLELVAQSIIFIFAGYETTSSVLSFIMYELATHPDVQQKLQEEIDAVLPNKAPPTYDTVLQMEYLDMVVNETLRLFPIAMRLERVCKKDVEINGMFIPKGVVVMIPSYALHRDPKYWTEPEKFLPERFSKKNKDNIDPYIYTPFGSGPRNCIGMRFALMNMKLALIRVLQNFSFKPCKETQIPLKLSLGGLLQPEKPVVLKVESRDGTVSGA

Cytochrome P450 2C9 = Cytochrome P450 2C9 (Homo sapiens, UniProt P11712); experiment: Inhibition of human CYP2C9 using diclofenac as substrate after 10 mins by LC-MS/MS analysis; assay type: ADME
Cytochrome P450 2C9, sequence (P11712 whole entry): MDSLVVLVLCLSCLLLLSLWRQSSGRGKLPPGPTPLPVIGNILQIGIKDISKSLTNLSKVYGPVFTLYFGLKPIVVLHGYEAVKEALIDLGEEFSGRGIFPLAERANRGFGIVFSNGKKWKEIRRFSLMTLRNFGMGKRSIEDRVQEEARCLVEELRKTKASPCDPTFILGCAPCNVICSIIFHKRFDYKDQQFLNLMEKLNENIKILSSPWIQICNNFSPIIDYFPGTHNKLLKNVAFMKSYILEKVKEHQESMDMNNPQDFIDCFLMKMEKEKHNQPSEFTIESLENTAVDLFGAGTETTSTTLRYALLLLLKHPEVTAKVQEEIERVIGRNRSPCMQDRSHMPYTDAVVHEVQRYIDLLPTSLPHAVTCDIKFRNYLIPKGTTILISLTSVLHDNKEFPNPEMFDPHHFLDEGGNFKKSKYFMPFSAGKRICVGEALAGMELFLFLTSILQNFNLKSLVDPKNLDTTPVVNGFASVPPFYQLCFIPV

[6] = biological target: Voltage-gated inwardly rectifying potassium channel KCNH2 (Homo sapiens, UniProt Q12809); experiment: Inhibition of human ERG expressed in CHOK1 cells by whole cell voltage clamp assay; assay type: cell-based, CHO-K1
Voltage-gated inwardly rectifying potassium channel KCNH2, sequence (Q12809 whole entry): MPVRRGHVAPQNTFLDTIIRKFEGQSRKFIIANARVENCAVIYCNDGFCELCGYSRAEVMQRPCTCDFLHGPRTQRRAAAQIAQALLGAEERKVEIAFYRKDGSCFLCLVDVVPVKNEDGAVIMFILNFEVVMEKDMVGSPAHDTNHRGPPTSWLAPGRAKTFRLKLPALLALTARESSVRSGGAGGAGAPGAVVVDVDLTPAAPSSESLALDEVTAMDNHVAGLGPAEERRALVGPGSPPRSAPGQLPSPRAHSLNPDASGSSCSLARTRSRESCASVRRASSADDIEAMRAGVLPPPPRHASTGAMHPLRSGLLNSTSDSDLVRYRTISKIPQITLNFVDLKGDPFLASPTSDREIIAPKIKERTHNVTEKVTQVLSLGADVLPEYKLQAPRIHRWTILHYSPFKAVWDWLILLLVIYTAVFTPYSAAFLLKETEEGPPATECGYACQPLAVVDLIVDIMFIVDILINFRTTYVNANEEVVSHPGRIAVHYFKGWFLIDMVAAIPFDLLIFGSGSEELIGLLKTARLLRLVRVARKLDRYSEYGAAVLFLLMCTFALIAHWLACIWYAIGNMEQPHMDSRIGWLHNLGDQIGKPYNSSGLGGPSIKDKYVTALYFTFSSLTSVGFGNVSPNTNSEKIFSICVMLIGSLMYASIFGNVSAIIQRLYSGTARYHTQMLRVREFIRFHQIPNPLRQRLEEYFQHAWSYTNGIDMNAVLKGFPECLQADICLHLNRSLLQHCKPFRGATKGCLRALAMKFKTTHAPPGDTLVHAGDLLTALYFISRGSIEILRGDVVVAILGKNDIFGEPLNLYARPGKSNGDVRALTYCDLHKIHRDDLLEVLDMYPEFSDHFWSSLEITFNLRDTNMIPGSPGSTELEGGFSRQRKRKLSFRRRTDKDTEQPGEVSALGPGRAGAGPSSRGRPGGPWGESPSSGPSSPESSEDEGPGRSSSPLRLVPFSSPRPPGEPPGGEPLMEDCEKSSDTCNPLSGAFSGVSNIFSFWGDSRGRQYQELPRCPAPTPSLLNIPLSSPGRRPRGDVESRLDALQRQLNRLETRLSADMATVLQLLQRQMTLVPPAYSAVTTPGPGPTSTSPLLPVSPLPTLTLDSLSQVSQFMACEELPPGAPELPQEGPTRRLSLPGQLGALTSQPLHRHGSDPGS

Plasmodium vivax = experiment: Inhibition of Plasmodium vivax DHODH after 20 mins by 2,6-dichloroindophenol-reduction based assay
Plasmodium falciparum [7] = experiment: Antiplasmodial activity against Plasmodium falciparum Dd2 infected in […] after 72 hrs by SYBR green assay; assay type: functional, organism-based; conditions: Dd2, 72 h
Plasmodium berghei [8] = experiment: Inhibition of Plasmodium berghei DHODH after 20 mins by 2,6-dichloroindophenol-reduction based assay
[9] = Cmax in rat at 3 mg/kg, po by LC-MS/MS analysis; assay type: ADME, organism-based; parameters: dose 3 mg/kg, route oral; conditions: in vivo
[10] = Plasma protein binding in rat by LC-MS/MS analysis; assay type: ADME, cell-free; conditions: read-out: PPB (converted)
Salmonella typhimurium [11] = experiment: Mutagenic activity in Salmonella typhimurium 1535 up to 100 uM by Ames test; assay type: toxicity, organism-based; conditions: salmonella enterica subsp. enterica serovar typhimurium
Canis familiaris [12] = experiment: AUC (0 to infinity) in dog at 3 mg/kg, po by LC-MS/MS analysis; assay type: ADME, organism-based, Canis lupus familiaris, Plasma; parameters: time infinity, dose 3 mg/kg, route oral; conditions: in vivo
[13] = Unbound fraction in human plasma; assay type: ADME, cell-free
[14] = AUC (0 to infinity) in rat at 1 mg/kg, iv by LC-MS/MS analysis; assay type: ADME, organism-based; parameters: time infinity, dose 1 mg/kg, route intravenous; conditions: plasma
[15] = Permeability of the compound by parallel artificial membrane permeation assay; assay type: ADME; conditions: PAMPA; read-out: permeability
[16] = Volume of distribution at steady state in dog at 1 mg/kg, iv by LC-MS/MS analysis; assay type: ADME, organism-based, Canis lupus familiaris; parameters: dose 1 mg/kg, route intravenous; conditions: in vivo, read-out: Vdss
[17] = Plasma protein binding in human by LC-MS/MS analysis; assay type: ADME, cell-free; conditions: read-out: PPB (converted)
[18] = AUC in rat at 50 to 600 mg/kg, po qd for 7 days measured after 7 days washout period; assay type: ADME, organism-based; parameters: dose 50-600 mg/kg, route oral; conditions: plasma
Outline: (§2)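 Rats dosed orally once daily for 7 days at 0 (control), 50, 150, 450 and 600 mg/kg, then a 7-day washout. NOAEL determined, with Cmax and AUC reported at that exposure.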

[19] = Toxicity in po dosed rat administered qd for 7 days measured after 7 days washout period; assay type: organism-based; conditions: in vivo; outline: as §2
[20] = AUC (0 to infinity) in rat at 3 mg/kg, po by LC-MS/MS analysis; assay type: ADME, organism-based; parameters: time infinity, dose 3 mg/kg, route oral; conditions: plasma
Canis familiaris [21] = experiment: Oral bioavailability in dog at 3 mg/kg by LC-MS/MS analysis; assay type: ADME, organism-based, Canis lupus familiaris; conditions: in vivo
[22] = Plasma protein binding in dog by LC-MS/MS analysis; assay type: ADME, cell-free, Canis lupus familiaris; conditions: read-out: PPB (converted)
[23] = Plasma protein binding in mouse by LC-MS/MS analysis; assay type: ADME, cell-free; conditions: read-out: PPB (converted)
[24] = Oral bioavailability in rat at 3 mg/kg by LC-MS/MS analysis; assay type: ADME, organism-based; conditions: in vivo
Plasmodium falciparum [25] = experiment: Antimalarial activity against Plasmodium falciparum 3D70087/N9 infected in po dosed NOD-scid IL-2Rgamma-null mouse model compound administered bid for 4 to 7 days by FACS analysis; assay type: functional; conditions: 3D7 0087/N9, 4TO7, po
Outline: (§3)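 Oral dosing in mouse malaria models. Efficacy is expressed as ED50, ED90 and ED99 in mg/kg/day.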

[26] = Cmax in rat at 50 to 600 mg/kg, po qd for 7 days measured after 7 days washout period; assay type: ADME, organism-based; parameters: dose 50-600 mg/kg, route oral; conditions: in vivo; outline: as §2
[27] = Half life in dog at 1 mg/kg, iv by LC-MS/MS analysis; assay type: ADME, organism-based, Canis lupus familiaris; parameters: dose 1 mg/kg, route intravenous; conditions: in vivo
Salmonella typhimurium [28] = experiment: Mutagenic activity in S9-induced Salmonella typhimurium 100 up to 100 uM by Ames test; assay type: toxicity, organism-based; conditions: salmonella enterica subsp. enterica serovar typhimurium
Plasmodium berghei [29] = experiment: Antimalarial activity against Plasmodium berghei ANKA infected in orally dosed mouse model compound administered at 9 hrs post-infection on first day followed by bid for subsequent 3 days; assay type: functional; conditions: po; outline: as §3
Salmonella typhimurium [30] = experiment: Mutagenic activity in S9-induced Salmonella typhimurium 1535 up to 100 uM by Ames test; assay type: toxicity, organism-based; conditions: salmonella enterica subsp. enterica serovar typhimurium
[31] = Volume of distribution at steady state in rat at 1 mg/kg, iv by LC-MS/MS analysis; assay type: ADME, organism-based; parameters: dose 1 mg/kg, route intravenous; conditions: in vivo, read-out: Vdss
[32] = Half life in rat at 1 mg/kg, iv by LC-MS/MS analysis; assay type: ADME, organism-based; parameters: dose 1 mg/kg, route intravenous; conditions: in vivo
Canis familiaris [33] = experiment: AUC (0 to infinity) in dog at 1 mg/kg, iv by LC-MS/MS analysis; assay type: ADME, organism-based, Canis lupus familiaris, Plasma; parameters: dose 1 mg/kg, route intravenous, time infinity; conditions: in vivo
Salmonella typhimurium [34] = experiment: Mutagenic activity in Salmonella typhimurium TA98 up to 100 uM by Ames test; assay type: toxicity, organism-based; conditions: salmonella enterica subsp. enterica serovar typhimurium
[35] = Cmax in dog at 3 mg/kg, po by LC-MS/MS analysis; assay type: ADME, organism-based, Canis lupus familiaris; parameters: dose 3 mg/kg, route oral; conditions: in vivo
Salmonella typhimurium [36] = experiment: Mutagenic activity in Salmonella typhimurium 100 up to 100 uM by Ames test; assay type: toxicity, organism-based; conditions: salmonella enterica subsp. enterica serovar typhimurium
[37] = Clearance in rat at 1 mg/kg, iv by LC-MS/MS analysis; assay type: ADME, organism-based; parameters: dose 1 mg/kg, route intravenous; conditions: in vivo
Salmonella typhimurium [38] = experiment: Mutagenic activity in S9-induced Salmonella typhimurium TA98 up to 100 uM by Ames test; assay type: toxicity, organism-based; conditions: salmonella enterica subsp. enterica serovar typhimurium
[39] = Clearance in dog at 1 mg/kg, iv by LC-MS/MS analysis; assay type: ADME, organism-based, Canis lupus familiaris; parameters: dose 1 mg/kg, route intravenous; conditions: in vivo

pIC50 [1]: < 4.52
CLhep predicted [2]: 33 mL/min/kg
CLhep predicted [3]: 4 mL/min/kg
pIC50 (Cytochrome P450 2D6): < 5.00
pIC50 (Cytochrome P450 1A2): < 5.00
pIC50 (Cytochrome P450 2C19): < 5.00
pIC50 [4]: 7.36
pIC50 (Plasmodium falciparum [5]): 7.72
pIC50 (Cytochrome P450 3A4): < 5.00
pIC50 (Cytochrome P450 2C9): < 5.00
inhibition (Plasmodium vivax): Active
pIC50 (Plasmodium falciparum [7]): 7.59
inhibition (Plasmodium berghei [8]): Active
Compound: Cc1nc2c(OC(F)F)cccc2n1-c1ccc(C(=O)NC2CC2)s1
pIC50 [6]: 4.54

Cmax [9]: 618 ng/mL
fraction unbound [10]: 0.22
AUC (Canis familiaris [12]): 359 ng·h/mL
CLhep predicted [2]: 26 mL/min/kg
fraction unbound [13]: 0.11
AUC(0-inf) [14]: 703 ng·h/mL
CLhep predicted [3]: < 4 mL/min/kg
pIC50 (Cytochrome P450 2D6): < 5.00
Papp [15]: 49 ×10⁻⁶ cm/s
pIC50 (Cytochrome P450 1A2): < 5.00
Vd [16]: 0.279 L/kg
fraction unbound [17]: 0.112
AUC at 168 h [18]: 328000 ng·h/mL
AUC(0-inf) [20]: 1040 ng·h/mL
F (Canis familiaris [21]): 19%
fraction unbound [22]: 0.312
fraction unbound [23]: 0.182
bioavailability [24]: 49%
Cmax [26]: 29000 ng/mL
half-life [27]: 31.2 min
pIC50 (Cytochrome P450 2C19): < 5.00
pIC50 [4]: 7.40
pIC50 (Plasmodium falciparum [5]): 8.15
Vd [31]: 0.995 L/kg
pIC50 (Cytochrome P450 3A4): < 5.00
pIC50 (Cytochrome P450 2C9): < 5.00
half-life [32]: 51 min
AUC (Canis familiaris [33]): 1500 ng·h/mL
Cmax [35]: 1110 ng/mL
clearance [37]: 24 mL/min/kg
inhibition (Plasmodium vivax): Active
clearance [39]: 6.7 mL/min/kg
pIC50 (Plasmodium falciparum [7]): 8.00
inhibition (Plasmodium berghei [8]): Active
Compound: Cc1nc2c(C#N)cccc2n1-c1ccc(C(=O)NC2CC2)s1
Activity (Salmonella typhimurium [11]): Non-toxic
NOAEL at 168 h [19]: > 600 mg/kg
ED50 (Plasmodium falciparum [25]): 13 mg/kg/day
ED90 (Plasmodium falciparum [25]): 27 mg/kg/day
ED99 (Plasmodium falciparum [25]): 60 mg/kg/day
Activity (Salmonella typhimurium [28]): Non-toxic
ED50 (Plasmodium berghei [29]): 13 mg/kg/day
ED90 (Plasmodium berghei [29]): 28 mg/kg/day
ED99 (Plasmodium berghei [29]): 62 mg/kg/day
Activity (Salmonella typhimurium [30]): Non-toxic
Activity (Salmonella typhimurium [34]): Non-toxic
Activity (Salmonella typhimurium [36]): Non-toxic
Activity (Salmonella typhimurium [38]): Non-toxic
